ChEMBL document CHEMBL2396633, “Effects of cytoprotective antioxidants on lymphocytes from representative mitochondrial neurodegenerative diseases” (Bioorg Med Chem, 2013)
Calls of active or inactive are those of the source. The calls are words filed in the database; no cut-off is given here.

What was measured:
[1] = tested on: CCRF-CEM; test: Cytoprotective activity against diethyl maleate-induced oxidative stress in human CCRF-CEM cells assessed as cell viability at 0.5 uM preincubated for 15 hrs prior to diethyl maleate-challenge measured after 6 hrs by hemocytometer-based assay; assay type: functional
Outline: (§1)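 Cells seeded at 5 × 10⁵ cells/mL, preincubated with 0.5 or 2.5 µM compound at 37 °C, 5% CO₂, then given 5 mM diethyl maleate for 6 h. Viable cells counted by trypan blue exclusion on a hemocytometer. Viability expressed as % of untreated control. Three independent experiments in triplicate, mean ± S.E.M.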

[2] = species: Homo sapiens; test: Cytoprotective activity against diethyl maleate-induced oxidative stress in Parkinson's disease patient GM15010 cells assessed as cell viability at 0.5 uM preincubated for 15 hrs prior to diethyl maleate-challenge measured after 6 hrs by hemocytometer-based assay; assay type: functional; outline: as §1
[3] = species: Homo sapiens; test: Cytoprotective activity against diethyl maleate-induced oxidative stress in Leigh's syndrome patient GM13740 cells assessed as cell viability at 0.5 uM preincubated for 15 hrs prior to diethyl maleate-challenge measured after 6 hrs by hemocytometer-based assay; assay type: functional; outline: as §1
[4] = species: Homo sapiens; test: Cytoprotective activity against diethyl maleate-induced oxidative stress in Alzheimer's disease patient AG06849 cells assessed as cell viability at 0.5 uM preincubated for 15 hrs prior to diethyl maleate-challenge measured after 6 hrs by hemocytometer-based assay; assay type: functional; outline: as §1
[5] = tested on: GM15850; test: Cytoprotective activity against diethyl maleate-induced oxidative stress in Friedreich's ataxia disease patient GM15850 cells assessed as cell viability at 0.5 uM preincubated for 15 hrs prior to diethyl maleate-challenge measured after 6 hrs by hemocytometer-based assay; assay type: functional; conditions: Homo sapiens; outline: as §1
[6] = species: Homo sapiens; test: Cytoprotective activity against diethyl maleate-induced oxidative stress in Leber's optic atrophy disease patient GM10744 cells assessed as cell viability at 0.5 uM preincubated for 15 hrs prior to diethyl maleate-challenge measured after 6 hrs by hemocytometer-based assay; assay type: functional; outline: as §1
[7] = Inhibition of NADH-ubiquinone oxidoreductase in bovine heart mitochondria after 5 mins by spectrophotometric analysis; parameters: species or system Bos taurus
Outline: (§2)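 Bovine heart submitochondrial particles, 12 µg, incubated 5 min at 39 °C with compound in 50 mM phosphate pH 7.4, 0.25 M sucrose, 1 mM MgCl₂, 2 mM KCN, plus antimycin A. Reaction started with 50 µM NADH and 50 µM coenzyme Q₁; NADH loss read at 340 nm. K_I derived. Mean of three experiments in triplicate.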

[8] = tested on: GM15850; test: Effect on total ATP level in Friedreich's ataxia disease patient GM15850 cells at 25 uM after 48 hrs by bioluminescence assay relative to control; assay type: functional, Homo sapiens
Outline: (§3)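 Lymphocytes were adapted to glucose-free RPMI with 25 mM galactose for at least one week. Cells at 2 × 10⁵ cells/mL were given compound at final 5, 10 or 25 µM for 48 h at 37 °C, 5% CO₂. Total intracellular ATP was measured by luciferase bioluminescence kit and expressed as % of untreated control.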

[9] = tested on: GM15850; test: Effect on total ATP level in Friedreich's ataxia disease patient GM15850 cells at 10 uM after 48 hrs by bioluminescence assay relative to control; assay type: functional, Homo sapiens; outline: as §3
[10] = tested on: GM15850; test: Effect on total ATP level in Friedreich's ataxia disease patient GM15850 cells at 5 uM after 48 hrs by bioluminescence assay relative to control; assay type: functional, Homo sapiens; outline: as §3
[11] = Effect on total ATP level in Leber's optic atrophy disease patient GM10744 cells at 25 uM after 48 hrs by bioluminescence assay relative to control; assay type: functional, Homo sapiens; outline: as §3
[12] = Effect on total ATP level in Leber's optic atrophy disease patient GM10744 cells at 10 uM after 48 hrs by bioluminescence assay relative to control; assay type: functional, Homo sapiens; outline: as §3
[13] = Effect on total ATP level in Leber's optic atrophy disease patient GM10744 cells at 5 uM after 48 hrs by bioluminescence assay relative to control; assay type: functional, Homo sapiens; outline: as §3
[14] = Effect on total ATP level in CoQ10-deficient human GM17932 cells at 25 uM after 48 hrs by bioluminescence assay relative to control; assay type: functional; outline: as §3
[15] = Effect on total ATP level in CoQ10-deficient human GM17932 cells at 10 uM after 48 hrs by bioluminescence assay relative to control; assay type: functional; outline: as §3
[16] = Effect on total ATP level in CoQ10-deficient human GM17932 cells at 5 uM after 48 hrs by bioluminescence assay relative to control; assay type: functional; outline: as §3
[17] = species: Homo sapiens; test: Antioxidant activity in Leber's optic atrophy disease patient GM10744 cells assessed as suppression of diethyl maleate-induced ROS generation at 0.025 to 2.5 uM preincubated for 18 hrs prior to diethyl maleate-challenge measured after 1 hr by FACS flow cytometric analysis in presence of DCFH-DA; assay type: functional
Outline: (§4)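 Lymphocytes (Coriell, RPMI with 15% FBS) or CCRF-CEM cells (RPMI with 10% FBS), 2.5 × 10⁵ cells/mL, exposed to compounds for 18 h at 37 °C, then 5 mM diethyl maleate for 1 h. Cells washed in PBS, loaded with 10 µM DCFH-DA in PBS/10 mM glucose for 25 min at 37 °C in the dark. DCF read by flow cytometry (488 nm excitation, 530 nm emission). Mean ± S.E.M., three experiments in duplicate.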

[18] = species: Homo sapiens; test: Antioxidant activity in Alzheimer's disease patient AG06849 cells assessed as suppression of diethyl maleate-induced ROS generation at 0.025 to 2.5 uM preincubated for 18 hrs prior to diethyl maleate-challenge measured after 1 hr by FACS flow cytometric analysis in presence of DCFH-DA; assay type: functional; outline: as §4
[19] = tested on: CCRF-CEM; test: Antioxidant activity in human CCRF-CEM cells assessed as suppression of diethyl maleate-induced ROS generation at 0.25 uM preincubated for 18 hrs prior to diethyl maleate-challenge measured after 1 hr by FACS flow cytometric analysis in presence of DCFH-DA; assay type: functional, cell-based; outline: as §4
[20] = tested on: CCRF-CEM; test: Antioxidant activity in human CCRF-CEM cells assessed as suppression of diethyl maleate-induced ROS generation at 2.5 uM preincubated for 18 hrs prior to diethyl maleate-challenge measured after 1 hr by FACS flow cytometric analysis in presence of DCFH-DA; assay type: functional, cell-based; outline: as §4
[21] = tested on: CCRF-CEM; test: Antioxidant activity in human CCRF-CEM cells assessed as suppression of diethyl maleate-induced ROS generation preincubated for 18 hrs prior to diethyl maleate-challenge measured after 1 hr by FACS flow cytometric analysis in presence of DCFH-DA; assay type: functional, cell-based; outline: as §4
[22] = species: Bos taurus; test: Inhibition of NADH oxidase activity of bovine heart mitochondrial […] at 5 uM after 5 mins by spectrophotometric analysis relative to control; values are per cent of control
[23] = species: Bos taurus; test: Inhibition of NADH oxidase activity of bovine heart mitochondrial […] at 1 uM after 5 mins by spectrophotometric analysis relative to control; values are per cent of control
[24] = species: Bos taurus; test: Inhibition of NADH oxidase activity of bovine heart mitochondrial […] at 10 uM after 5 mins by spectrophotometric analysis relative to control; values are per cent of control
[25] = species: Bos taurus; test: Inhibition of NADH-ubiquinone oxidoreductase in bovine heart mitochondria after 5 mins by spectrophotometric analysis relative to control; outline: as §2
[26] = tested on: CCRF-CEM; test: Antioxidant activity in human CCRF-CEM cells assessed as suppression of diethyl maleate-induced ROS generation at 0.25 to 2.5 uM preincubated for 18 hrs prior to diethyl maleate-challenge measured after 1 hr by FACS flow cytometric analysis in presence of DCFH-DA; assay type: functional, cell-based; outline: as §4
[27] = tested on: CCRF-CEM; test: Cytoprotective activity against diethyl maleate-induced oxidative stress in human CCRF-CEM cells assessed as cell viability at 2.5 uM preincubated for 15 hrs prior to diethyl maleate-challenge measured after 6 hrs by hemocytometer-based assay; assay type: functional; outline: as §1
[28] = species: Homo sapiens; test: Cytoprotective activity against diethyl maleate-induced oxidative stress in Parkinson's disease patient GM15010 cells assessed as cell viability at 2.5 uM preincubated for 15 hrs prior to diethyl maleate-challenge measured after 6 hrs by hemocytometer-based assay; assay type: functional; outline: as §1
[29] = species: Homo sapiens; test: Cytoprotective activity against diethyl maleate-induced oxidative stress in Leigh's syndrome patient GM13740 cells assessed as cell viability at 2.5 uM preincubated for 15 hrs prior to diethyl maleate-challenge measured after 6 hrs by hemocytometer-based assay; assay type: functional; outline: as §1
[30] = species: Homo sapiens; test: Cytoprotective activity against diethyl maleate-induced oxidative stress in Alzheimer's disease patient AG06849 cells assessed as cell viability at 2.5 uM preincubated for 15 hrs prior to diethyl maleate-challenge measured after 6 hrs by hemocytometer-based assay; assay type: functional; outline: as §1
[31] = tested on: GM15850; test: Cytoprotective activity against diethyl maleate-induced oxidative stress in Friedreich's ataxia disease patient GM15850 cells assessed as cell viability at 2.5 uM preincubated for 15 hrs prior to diethyl maleate-challenge measured after 6 hrs by hemocytometer-based assay; assay type: functional; conditions: Homo sapiens; outline: as §1
[32] = species: Homo sapiens; test: Cytoprotective activity against diethyl maleate-induced oxidative stress in Leber's optic atrophy disease patient GM10744 cells assessed as cell viability at 2.5 uM preincubated for 15 hrs prior to diethyl maleate-challenge measured after 6 hrs by hemocytometer-based assay; assay type: functional; outline: as §1
[33] = tested on: GM15850; test: Effect on total ATP level in Friedreich's ataxia disease patient GM15850 cells after 48 hrs by bioluminescence assay; assay type: functional; conditions: Homo sapiens; outline: as §3
[34] = species: Homo sapiens; test: Effect on total ATP level in CoQ10-deficient human GM17932 cells after 48 hrs by bioluminescence assay; assay type: functional; outline: as §3
[35] = species: Homo sapiens; test: Effect on total ATP level in Leber's optic atrophy disease patient GM10744 cells after 48 hrs by bioluminescence assay; assay type: functional; outline: as §3
[36] = tested on: CCRF-CEM; test: Antioxidant activity in human CCRF-CEM cells assessed as suppression of diethyl maleate-induced ROS generation at 0.025 to 2.5 uM preincubated for 18 hrs prior to diethyl maleate-challenge measured after 1 hr by FACS flow cytometric analysis in presence of DCFH-DA; assay type: functional, cell-based; outline: as §4

Row | IC50 [7] [µM] | Ki [7] [µM] | residual activity [22] [%] | residual activity [23] [%] | residual activity [24] [%] | Structure (SMILES) | Activity [1] | Activity [2] | Activity [3] | Activity [8] [%] | Activity [9] [%] | Activity [10] [%] | Activity [11] [%] | Activity [12] [%] | Activity [13] [%] | Activity [14] [%] | Activity [15] [%] | Activity [16] [%] | Activity [17] | Activity [18] | Activity [21] | other results
1 | > 200 | > 200 | 82.4 | 93 | 61.5 | CCCCCCCCCCC1=C(C)C(=O)C(OC)=C(OC)C1=O [DECYLUBIQUINONE] | Active | Active | Active | 62.7 | 76.4 | 92.8 | 47 | 63.4 | 75.1 | 71.1 | 86.2 | 100 | Active | Active | Dose-dependent effect | Activity [4]: Active; Activity [5]: Active; Activity [6]: Active; Activity [19]: Active; Activity [20]: Active
2 | 198 | 141 | 88.6 | 96.2 | 76.9 | CCCCCCCCCCCCCCCCc1nc(N(C)C)nc(C)c1O | Active | Active | Active | 74.7 | 90.3 | 95.3 | 83.4 | 95.6 | 102.7 | 95 | 103 | 108.2 | Active | Active | Dose-dependent effect | Activity [4]: Active; Activity [5]: Active; Activity [6]: Active; Imax [25]: 84%; Activity [26]: Active
3 | 2 | 1.4 | 17.7 | 35.4 | 3.9 | CCCCCCCCCCc1nc(N(C)C)nc(C)c1O | Active | Active | Active | 42.2 | 74.4 | 83.3 | 40.6 | 75 | 95.6 | 72.4 | 97.1 | 105.2 | Active | Active | Dose-dependent effect | Activity [4]: Active; Activity [5]: Active; Activity [6]: Active; Imax [25]: 88%; Activity [26]: Active
4 | 1 | 0.7 | 22 | 50 | 15 | Cc1nc(N(C)C)nc(CCCCCCCCCCO)c1O |  |  |  | 27.7 | 46.3 | 77.2 | 20.7 | 45.6 | 75.5 | 46.4 | 86.1 | 98.8 | Active | Active | Dose-dependent effect | Imax [25]: 85%; Activity [19]: Active; Activity [20]: Active
5 | 6 | 4 | 19.3 | 57.4 | 13.2 | COC1=C(OC)C(=O)C(CCCCCCCCCCO)=C(C)C1=O [IDEBENONE] | inactive | inactive | inactive | 2.6 | 45.6 | 73 | 3 | 29.9 | 55.7 | 1.6 | 45.7 | 79.8 | Active | Active | Dose-dependent effect | Activity [27]: Active; Activity [28]: Active; Activity [29]: Active; Activity [30]: Active; Activity [31]: Active; Activity [32]: Active; Activity [4]: inactive; Activity [5]: inactive; Activity [6]: inactive; Imax [25]: 84%; Activity [33]: Dose-dependent effect; Activity [34]: Dose-dependent effect; Activity [35]: Dose-dependent effect; Activity [36]: Active
